Key:
Format in all cases: functional
[1] = Growth inhibition of human BT549 cells at 10 uM after 48 hrs by sulforhodamine B assay; conditions: BT-549, 48 h, read-out: GI
Procedure, shortened: (§1)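 Run at NCI on the 60-line panel. Cells grown in RPMI 1640 with 5% FBS and 2 mM L-glutamine, plated at 5000–40,000 cells/well by doubling time, and held 24 h at 37 °C before dosing. Drug (DMSO stock) given at a single final 10 µM in triplicate wells for 48 h. Adherent cells fixed with cold TCA (10% final), suspension cells with 16% TCA. SRB stain read at 515 nm. Percent growth from Tz, C and Ti.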

[2] = test system: T47D; assay: Growth inhibition of human T47D cells at 10 uM after 48 hrs by sulforhodamine B assay; conditions: read-out: GI
Procedure, shortened: (§2)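 NCI-60 panel, adherent cells grown in RPMI 1640 with 5% FBS and 2 mM L-glutamine, plated at 5000–40,000 cells/well and preincubated 24 h at 37 °C, 5% CO2. 10 µM final compound from DMSO stock, triplicate wells, 48 h. Fixed with cold TCA (10% final, 60 min, 4 °C) and stained with 0.4% SRB. Absorbance read at 515 nm; growth calculated against time-zero and control wells.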

[3] = test system: K562; assay: Growth inhibition of human K562 cells at 10 uM after 48 hrs by sulforhodamine B assay; conditions: K562, 48 h, read-out: GI; procedure, shortened: as §1
[4] = Growth inhibition of human MOLT4 cells at 10 uM after 48 hrs by sulforhodamine B assay; conditions: MOLT-4, 48 h, read-out: GI; procedure, shortened: as §1
[5] = Growth inhibition of human RPMI8226 cells at 10 uM after 48 hrs by sulforhodamine B assay; conditions: RPMI-8226, 48 h, read-out: GI; procedure, shortened: as §1
[6] = Growth inhibition of human HOP62 cells at 10 uM after 48 hrs by sulforhodamine B assay; conditions: HOP-62, 48 h, read-out: GI; procedure, shortened: as §1
[7] = test system: NCI-H322M; assay: Growth inhibition of human NCI-H322M cells at 10 uM after 48 hrs by sulforhodamine B assay; conditions: read-out: GI; procedure, shortened: as §1
[8] = Growth inhibition of human COLO205 cells at 10 uM after 48 hrs by sulforhodamine B assay; conditions: COLO 205, 48 h, read-out: GI; procedure, shortened: as §1
[9] = Growth inhibition of human HCC2998 cells at 10 uM after 48 hrs by sulforhodamine B assay; conditions: HCC 2998, 48 h, read-out: GI; procedure, shortened: as §1
[10] = test system: KM12; assay: Growth inhibition of human KM12 cells at 10 uM after 48 hrs by sulforhodamine B assay; conditions: KM12, 48 h, read-out: GI; procedure, shortened: as §1
[11] = Growth inhibition of human SF295 cells at 10 uM after 48 hrs by sulforhodamine B assay; conditions: SF-295, 48 h, read-out: GI; procedure, shortened: as §1
[12] = Growth inhibition of human SF539 cells at 10 uM after 48 hrs by sulforhodamine B assay; conditions: SF-539, 48 h, read-out: GI; procedure, shortened: as §1
[13] = Growth inhibition of human SNB75 cells at 10 uM after 48 hrs by sulforhodamine B assay; conditions: SNB-75, 48 h, read-out: GI; procedure, shortened: as §1
[14] = test system: SK-MEL-28; assay: Growth inhibition of human SK-MEL-28 cells at 10 uM after 48 hrs by sulforhodamine B assay; conditions: SK-MEL-28, 48 h, read-out: GI; procedure, shortened: as §1
[15] = Growth inhibition of human UACC257 cells at 10 uM after 48 hrs by sulforhodamine B assay; conditions: UACC-257, 48 h, read-out: GI; procedure, shortened: as §2
[16] = Growth inhibition of human UACC62 cells at 10 uM after 48 hrs by sulforhodamine B assay; conditions: UACC-62, 48 h, read-out: GI; procedure, shortened: as §2
[17] = Growth inhibition of human IGROV1 cells at 10 uM after 48 hrs by sulforhodamine B assay; conditions: IGROV-1, 48 h, read-out: GI; procedure, shortened: as §1
[18] = Growth inhibition of human OVCAR4 cells at 10 uM after 48 hrs by sulforhodamine B assay; conditions: OVCAR-4, 48 h, read-out: GI; procedure, shortened: as §1
[19] = Growth inhibition of human NCI-ADR-RES cells at 10 uM after 48 hrs by sulforhodamine B assay; conditions: read-out: GI; procedure, shortened: as §1
[20] = test system: 786-0; assay: Growth inhibition of human 786-0 cells at 10 uM after 48 hrs by sulforhodamine B assay; conditions: 786-0, 48 h, read-out: GI; procedure, shortened: as §1
[21] = Growth inhibition of human TK10 cells at 10 uM after 48 hrs by sulforhodamine B assay; conditions: TK-10, 48 h, read-out: GI; procedure, shortened: as §2
[22] = Growth inhibition of human DU145 cells at 10 uM after 48 hrs by sulforhodamine B assay; conditions: DU-145, 48 h, read-out: GI; procedure, shortened: as §1
[23] = test system: MCF7; assay: Growth inhibition of human MCF7 cells at 10 uM after 48 hrs by sulforhodamine B assay; conditions: MCF7, 48 h, read-out: GI; procedure, shortened: as §1

Compound | inhibition of growth at 10 µM [1] [%] | inhibition of growth at 10 µM [2] [%] | inhibition of growth at 10 µM [3] [%] | inhibition of growth at 10 µM [4] [%] | inhibition of growth at 10 µM [5] [%] | inhibition of growth at 10 µM [6] [%] | inhibition of growth at 10 µM [7] [%] | inhibition of growth at 10 µM [8] [%] | inhibition of growth at 10 µM [9] [%] | inhibition of growth at 10 µM [10] [%] | inhibition of growth at 10 µM [11] [%] | inhibition of growth at 10 µM [12] [%] | inhibition of growth at 10 µM [13] [%] | inhibition of growth at 10 µM [14] [%] | inhibition of growth at 10 µM [15] [%] | inhibition of growth at 10 µM [16] [%] | inhibition of growth at 10 µM [17] [%] | inhibition of growth at 10 µM [18] [%] | inhibition of growth at 10 µM [19] [%] | inhibition of growth at 10 µM [20] [%] | further results
COc1ccc(Cc2nnc(Nc3ccc(NC(=O)Nc4cccc(Cl)c4)cc3)c3ccccc23)cc1 | < 30 | 39 | 30 | < 30 | 31 | < 30 | < 30 | < 30 | < 30 | < 30 | < 30 | < 30 | < 30 | < 30 | < 30 | < 30 | < 30 | < 30 | < 30 | 35 | inhibition of growth at 10 µM [21]: < 30%; inhibition of growth at 10 µM [22]: < 30%; inhibition of growth at 10 µM [23]: < 30%
COc1ccc(Cc2nnc(Nc3ccc(NC(=O)Nc4ccccc4)cc3)c3ccccc23)cc1 | < 30 | 41 | < 30 | 30 | 46 | < 30 | < 30 | < 30 | < 30 | < 30 | < 30 | < 30 | < 30 | < 30 | < 30 | < 30 | < 30 | < 30 | < 30 | 36 | inhibition of growth at 10 µM [21]: < 30%; inhibition of growth at 10 µM [22]: < 30%; inhibition of growth at 10 µM [23]: < 30%
COc1ccc(Cc2nnc(Nc3ccc(NC(=O)Nc4cccc(C(F)(F)F)c4)cc3)c3ccccc23)cc1 | < 30 | < 30 | < 30 | 37 | 42 | < 30 | < 30 | < 30 | < 30 | 36 | < 30 | < 30 | 31 | < 30 | < 30 | < 30 | < 30 | < 30 | < 30 | 41 | inhibition of growth at 10 µM [21]: < 30%; inhibition of growth at 10 µM [22]: < 30%; inhibition of growth at 10 µM [23]: < 30%
COc1ccc(Cc2nnc(Nc3ccc(NC(=O)Nc4cccc(OC)c4)cc3)c3ccccc23)cc1 | < 30 | < 30 | < 30 | < 30 | 43 | < 30 | < 30 | < 30 | < 30 | < 30 | < 30 | 35 | < 30 | < 30 | < 30 | < 30 | < 30 | < 30 | < 30 | 42 | inhibition of growth at 10 µM [21]: < 30%; inhibition of growth at 10 µM [22]: < 30%; inhibition of growth at 10 µM [23]: < 30%
COc1ccc(Cc2nnc(Nc3ccc(NC(=O)Nc4ccc(Cl)c(C(F)(F)F)c4)cc3)c3ccccc23)cc1 | < 30 | 47 | 43 | 50 | 66 | < 30 | 30 | 30 | < 30 | 51 | 50 | < 30 | 50 | < 30 | < 30 | < 30 | 53 | 60 | 67 | 62 | inhibition of growth at 10 µM [21]: < 30%; inhibition of growth at 10 µM [22]: < 30%; inhibition of growth at 10 µM [23]: 46%
COc1ccc(Cc2nnc(Nc3ccc(NC(=O)Nc4ccc(C#N)cc4)cc3)c3ccccc23)cc1 | 51 | 48 | 50 | 56 | 95 | 33 | < 30 | < 30 | < 30 | 37 | 86 | 67 | 57 | 45 | < 30 | < 30 | 46 | < 30 | < 30 | 83 | inhibition of growth at 10 µM [21]: < 30%; inhibition of growth at 10 µM [22]: < 30%; inhibition of growth at 10 µM [23]: 45%
COc1ccc(Cc2nnc(Nc3ccc(NC(=O)Nc4ccc(Cl)cc4)cc3)c3ccccc23)cc1 | 37 | 37 | < 30 | 44 | 75 | < 30 | < 30 | < 30 | < 30 | 39 | 52 | 41 | 49 | < 30 | < 30 | < 30 | < 30 | < 30 | < 30 | 58 | inhibition of growth at 10 µM [21]: < 30%; inhibition of growth at 10 µM [22]: < 30%; inhibition of growth at 10 µM [23]: 33%
COc1ccc(Cc2nnc(Nc3ccc(NC(=O)Nc4ccccc4Cl)cc3)c3ccccc23)cc1 | < 30 | 52 | < 30 | < 30 | 33 | < 30 | < 30 | < 30 | < 30 | < 30 | < 30 | < 30 | < 30 | < 30 | < 30 | < 30 | < 30 | < 30 | < 30 | 41 | inhibition of growth at 10 µM [21]: < 30%; inhibition of growth at 10 µM [22]: < 30%; inhibition of growth at 10 µM [23]: 32%
